In PMC11486593 (Biochimica et biophysica acta. General subjects, 2024):

What was measured:
[1] = tested on: SAG-induced AP activity in C3H10T1/2 cells; experiment: C3H10T1/2 cell-based assay, inhibition of SAG-induced alkaline phosphatase; design: species or system murine; conditions: for Inhibition of SAG-induced AP: C3H10T1/2 cells, SAG at EC50 (100 nM), 5 days; for Cytotoxicity in C3H10T1/2 cells: inferred from lack of effect in the SAG induction assay
In short: (§1)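 C3H10T1/2 murine embryonic fibroblasts, stimulated for 5 days with an agonist at its EC50 (human ShhN N-terminal domain, residues 24–197, at 2 μg/ml; or Smoothened agonist SAG at 100 nM), with or without the test compound in dose response. Alkaline phosphatase activity is measured as the marker of pathway activation. IC50 is obtained by non-linear regression.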

[2] = tested on: ShhN-induced Gli1 and Ptch1 mRNA in C3H10T1/2 cells; experiment: qRT-PCR for Gli1 and Ptch1 in C3H10T1/2 cells, ShhN-mediated induction; type: cell-based, mouse; conditions: 5 days; for Decrease of ShhN-mediated induction of Gli1 and Ptch1 compared to ShhN treatment alone: 50 μM compound; for Inhibition of ShhN-induced GLI1 and Ptch1 mRNA: 50 μM for compounds 4, 21 and 24, 10 μM for robotnikinin
[3] = tested on: SAG-induced Gli1 and Ptch1 mRNA in C3H10T1/2 cells; experiment: qRT-PCR for Gli1 and Ptch1 in C3H10T1/2 cells, SAG-mediated induction; type: cell-based, mouse; conditions: 5 days, 50 μM for compounds 4, 21 and 24, 10 μM for robotnikinin
ShhN protein = ShhN protein (Homo sapiens, UniProt Q15465); experiment: Protein thermal shift assay; type: binding; conditions: ShhN 1–2 μM; compounds 1.56 to 50 μM
ShhN protein, sequence (Q15465 24-197): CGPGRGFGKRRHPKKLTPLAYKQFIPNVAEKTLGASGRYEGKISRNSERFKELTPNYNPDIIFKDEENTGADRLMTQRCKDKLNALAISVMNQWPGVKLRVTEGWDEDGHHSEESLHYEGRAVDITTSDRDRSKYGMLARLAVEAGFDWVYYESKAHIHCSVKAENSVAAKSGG
In short: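 Differential scanning fluorimetry uses human ShhN (residues 24–197, 1–2 μM final) mixed with the kit's thermal shift buffer and dye, held on ice, with or without the test compound at 1.56–50 μM. Melt runs at a continuous ramp of […] from 25°C to 97.5°C. ΔTm is the difference in transition midpoint with versus without compound.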

ShhN/heparin binding = ShhN/heparin binding (Homo sapiens, UniProt Q15465); experiment: Solid-phase ShhN/heparin binding assay; conditions: for ShhN/flu-heparin binding IC50 of known compounds: compounds known to bind Shh, heparin binding domains or heparin, Fig. 3B
ShhN/heparin binding, sequence (Q15465 24-197): as above

[4] = tested on: ShhN-induced AP activity in C3H10T1/2 cells; experiment: C3H10T1/2 cell-based assay, inhibition of ShhN-induced alkaline phosphatase; design: species or system murine; conditions: dose response, 5 days
In short: as §1

C3H10T1/2 cells = experiment: Induction of AP activity in C3H10T1/2 cells by agonists; type: cell-based, murine; conditions: read-out: EC50 for induction of AP activity, 5 days
In short: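 C3H10T1/2 murine embryonic fibroblasts are cultured for 24 h, then exposed to varying concentrations of ShhN protein or SAG for 5 days. Alkaline phosphatase induction is read as the activation marker, and EC50 is fitted by non-linear regression. A ShhN dose-response curve is run on every plate as an internal control.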

Row | Structure (SMILES) | Inhibition of SAG-induced AP [1] | Inhibition of ShhN-induced GLI1 and Ptch1 mRNA [2] | Inhibition of SAG-induced GLI1 and Ptch1 mRNA [3] | Tm shift (ΔTm) on binding to ShhN (ShhN protein) | also measured
1 | CCc1ccc(C2=C/C(=C/c3ccco3)C(=O)O2)cc1 [Compound 4, (3Z)-5-(4-Ethylphenyl)-3-(furan-2-ylmethylidene) furan-2-one] | not SAG induction of AP | significantly blocked | did not decrease | 1.58 °C | Cytotoxicity in C3H10T1/2 cells [1]: not cytotoxic; Decrease of ShhN-mediated induction of Gli1 and Ptch1 compared to ShhN treatment alone [2]: 6–7 fold
2 | O=C1NC(=S)N(c2ccc(F)cc2)C(=O)C1=Cc1ccco1 [Compound 7, 1-(4-Fluoro-phenyl)-5-furan-2-ylmethylene-2-thioxo-dihydro-pyrimidine-4,6-dione] |  |  |  |  | IC50 (ShhN/heparin binding): 17.5 µM
3 | O=C(NCCNC1CCCC1)c1cccs1 [Compound 24, N-[2-(Cyclopentylamino)ethyl] thiophene-2-carboxamide] | not SAG induction of AP | significantly blocked | did not decrease | 0.85 °C | Cytotoxicity in C3H10T1/2 cells [1]: not cytotoxic; Decrease of ShhN-mediated induction of Gli1 and Ptch1 compared to ShhN treatment alone [2]: 6–7 fold
4 | O=C(C[C@@H]1C/C=C/CCC(=O)O[C@H](c2ccccc2)CNC1=O)NCc1ccc(Cl)cc1 [Robotnikinin, reference compound] | not SAG-mediated AP induction | blocked | did not block | 0.85 °C | ShhN/flu-heparin binding IC50 of known compounds (ShhN/heparin binding): did not block binding; Block of ShhN-mediated AP induction [4]: able to block ShhN-
5 | CNC1CCC(N(Cc2cccc(-c3ccncc3)c2)C(=O)c2sc3ccccc3c2Cl)CC1 (centres unmarked) [SAG] |  |  |  |  | EC50 (C3H10T1/2 cells): 0.1 µM
6 | Cc1ccc(C(=O)Nc2ccc(S(=O)(=O)O)c3cc(S(=O)(=O)O)cc(S(=O)(=O)O)c23)cc1NC(=O)c1cccc(NC(=O)Nc2cccc(C(=O)Nc3cc(C(=O)Nc4ccc(S(=O)(=O)O)c5cc(S(=O)(=O)O)cc(S(=O)(=O)O)c45)ccc3C)c2)c1 [Suramin, reference compound] |  |  |  | 0.73 °C | Block of ShhN-mediated AP induction [4]: blocked
7 | Cc1cc(N)c2cc(NC(=O)Nc3ccc4nc(C)cc(N)c4c3)ccc2n1 [surfen, Surfen] |  |  |  |  | ShhN/flu-heparin binding IC50 of known compounds (ShhN/heparin binding): did not block binding
